Experimental data of several laboratories.
Target: Serine/threonine-protein kinase PAK 6 (PAK6, Homo sapiens, UniProt Q9NQU5)

| SMILES | effect on | method | tested at | remaining binding [%] |
| --- | --- | --- | --- | --- |
| Cc1cnc(Nc2ccc(C(=O)N3CCC(N4CCCC4)CC3)cc2)nc1-c1cc2ccccc2s1 | binding | competition with immobilised ligand | 1 µM | 63 |
| Cc1cnn2ncc(-c3ccnc(N(C)C)n3)c2c1 | binding | – | 1 µM | 93 |
| COc1ncc2cc3ccccc3nc2c1C#N | cell-free assay | competition with immobilised ligand | 5 µM | 94 |
| F[C@@H]1CCN(c2nccc(-c3cnn4ncccc34)n2)C1 | binding | – | 1 µM | 100 |
| CCCCN(CCCC)C(=O)CN1C[C@@H](c2cc(OC)c3c(c2)OCO3)[C@H](C(=O)O)[C@H]1CC(C)(C)CCC | cell-free assay | competition with immobilised ligand | 1 µM | 100 |
| N[C@@H]1CCN(c2nccc(-c3cnn4ncccc34)n2)C1 | binding | – | 1 µM | 100 |
| N#CC1(c2ccccn2)CCN(Cc2cc(C(=O)N3CCCC3)c(=O)n3ccccc23)CC1 | cell-free assay | competition with immobilised ligand | 1 µM | 100 |
| CNC(=O)[C@@H]1CC[C@@H](n2c(-c3ccc4cnccc4c3)nc3ccc(C(=O)NCc4cccc(C(N)=O)c4)cc32)C1 | binding | competition with immobilised ligand | 1 µM | 100 |
| O=C(c1ccc(Nc2nccc(-c3cc4ccccc4s3)n2)cc1)N1CCC(N2CCCC2)CC1 | binding | competition with immobilised ligand | 1 µM | 100 |
| c1cncc(-c2cccc(Nc3nccc(NC4CCCCC4)n3)c2)c1 | binding | competition with immobilised ligand | 10 µM | 60 |
| COc1ccnn2ncc(-c3ccnc(N(C)C)n3)c12 | binding | – | 1 µM | 97 |
| c1ccc(N2CCN(Cc3nc4ccccc4[nH]3)CC2)nc1 | cell-free assay | competition with immobilised ligand | 1 µM | 100 |
| Nc1ncc2c(n1)-c1c([nH]c3ccc(C#CC4CC4)cc13)CCCC2 | binding | competition with immobilised ligand | 1 µM | 94 |
| O=C(NCCCN1CCOCC1)c1ccc(Nc2nccc(-c3cc4ccccc4s3)n2)cc1 | binding | competition with immobilised ligand | 1 µM | 90 |
| C[C@@H](c1ccc(-n2cnc3c(N)ncnc32)cc1)N1CCc2nn(C)c(Cc3ccccc3)c2C1=O | binding | competition with immobilised ligand | 0.1 µM | 96 |
| CC1=C(C#N)[C@@H](c2ccc3[nH]nc(C)c3c2)C(C#N)=C(c2ccc(Cl)cc2)N1 | cell-free assay | competition with immobilised ligand | 1 µM | 100 |
| C[C@@H]1CCN(c2nccc(-c3cnn4ncccc34)n2)C1 | binding | – | 1 µM | 87 |
| CN(C(=O)c1ccccc1)c1cc(N(C)c2ccc3c(c2)CCc2ccc(C(=O)NCCN4CCOCC4)cc2C3=O)ccc1F | cell-free assay | competition with immobilised ligand | 1 µM | 100 |
| O=C(NCC1CCOCC1)c1n[nH]cc1NC(=O)c1c(F)cccc1F | binding | competition with immobilised ligand | 1 µM | 86 |
| Cc1noc([C@H]2C[C@@H](c3ccc(C(F)(F)F)cc3)CN(C(=O)N3CCS(=O)(=O)C3)C2)n1 | cell-free assay | competition with immobilised ligand | 1 µM | 100 |
| CN(c1nccc(-c2cnn3ncccc23)n1)C1CC1 | binding | – | 1 µM | 100 |
